Results collected from several papers.
Each line is one published result; the experiments were not run side by side.
Target: Tyrosine-protein kinase Blk (BLK, Homo sapiens, UniProt P51451)

`C[C@@H](c1ccc(-n2cnc3c(N)ncnc32)cc1)N1CCc2nn(C)c(Cc3ccccc3)c2C1=O` gave a remaining binding of 89% (binding, competition with immobilised ligand; 0.1 µM).
`CN(c1nccc(-c2cnn3ncccc23)n1)C1CC1` has a remaining binding of 100% (binding; 1 µM).
`O=C(NCC1CCOCC1)c1n[nH]cc1NC(=O)c1c(F)cccc1F` has a remaining binding of 100% (binding, competition with immobilised ligand; 1 µM).
`O=C(NCCCN1CCOCC1)c1ccc(Nc2nccc(-c3cc4ccccc4s3)n2)cc1` has a remaining binding of 100% (binding, competition with immobilised ligand; 1 µM).
`CN(C)c1nccc(-c2cnn3ncccc23)n1` has a remaining binding of 100% (binding; 1 µM).
`CO[C@@H](C)c1c(Nc2ccc([C@H](N(C)C(=O)C3CCS(=O)(=O)CC3)C(F)(F)F)cc2)cnc2cc(Cl)nn12` has a remaining binding of 87% (cell-free assay, competition with immobilised ligand; 1 µM).
With `N[C@@H]1CCN(c2nccc(-c3cnn4ncccc34)n2)C1` the remaining binding was 97% (binding; 1 µM).
The remaining binding of `COc1cnc(Nc2cccc(S(N)(=O)=O)c2)nc1N1CCN(c2ccccc2)C(=O)C1` is reported as 100% (binding, competition with immobilised ligand; 1 µM).
For `O=C(c1ccc(Nc2ncc(Cl)c(-c3ccc(Cl)s3)n2)cc1)N1CCC(N2CCCC2)CC1`, the remaining binding was 100% (binding, competition with immobilised ligand; 1 µM).
`C[C@H]1CCN(c2nccc(-c3cnn4ncccc34)n2)C1` has a remaining binding of 100% (binding; 1 µM).
`COc1cc(-c2cn(C3CCc4ccccc4N(CC(F)(F)F)C3=O)nn2)ccc1-n1ccc(C)n1` (stereo not shown) has a remaining binding of 100% (cell-free assay, competition with immobilised ligand; 1 µM).
The remaining binding of `Cc1cnc(Nc2ccc(C(=O)N3CCC(N4CCCC4)CC3)cc2)nc1-c1cc2ccccc2s1` is reported as 74% (binding, competition with immobilised ligand; 1 µM).
`c1cnn2ncc(-c3ccnc(N4CCC45COC5)n3)c2c1` has a remaining binding of 100% (binding; 1 µM).
With `Cc1c(C(=O)O)cc(-c2ccc(C3CCNCC3)cc2)c2ccc(-c3ccc(C(F)(F)F)cc3)cc12` the remaining binding was 100% (cell-free assay, competition with immobilised ligand; 1 µM).
For `COc1cnc(Nc2cccc(S(N)(=O)=O)c2)nc1N1CCN(c2ccccc2)CC1`, the remaining binding was 80% (binding, competition with immobilised ligand; 1 µM).
For `Nc1ncc2c(n1)-c1c([nH]c3ccc(C#CC4CC4)cc13)CCCC2`, the remaining binding was 100% (binding, competition with immobilised ligand; 1 µM).
`c1ccc(N2CCN(Cc3nc4ccccc4[nH]3)CC2)nc1` has a remaining binding of 100% (cell-free assay, competition with immobilised ligand; 1 µM).
With `CCN1CCN(Cc2ccc(C(=O)Nc3ccc(C)c(Oc4ccc5c(c4)CC(=O)N5)c3)cc2C(F)(F)F)CC1` the remaining binding was 93% (binding, competition with immobilised ligand; 1 µM).
With `O=C(N1CCS(=O)(=O)CC1)N1C[C@H](c2ccc(OC(F)(F)F)cc2)C[C@H](c2nc(C3CC3)no2)C1` the remaining binding was 100% (cell-free assay, competition with immobilised ligand; 1 µM).
The remaining binding of `CN(CCCC(F)(F)F)c1nccc(-c2cnn3ncccc23)n1` is reported as 91% (binding; 1 µM).
`Nc1cnc(N2CCc3cc(S(=O)(=O)Nc4c(F)cc(Cl)cc4F)cc(N4CCCC4=O)c32)nc1` has a remaining binding of 100% (cell-free assay, competition with immobilised ligand; 1 µM).
`CN(C)c1ncc(F)c(-c2cnn3ncccc23)n1` gave a remaining binding of 90% (binding; 1 µM).
